The source of these data is ChEMBL document CHEMBL1156771, “Synthesis and antimalarial evaluation of 1, 3, 5-trisubstituted pyrazolines” (Eur J Med Chem, 2010).

pIC50: −log10 of the molar value. The source made the active and inactive calls. The calls are words filed in the database; no cut-off is given here.

In data set [1] the test system is Plasmodium falciparum. The experiment in a line: Antiplasmodial activity against chloroquine-sensitive Plasmodium falciparum MRC-02 infected in human erythrocyte assessed as inhibition of schizont maturation after 24 hrs. The note with it: MRC-02, 24 h. The data set is classed as functional, organism-based. Summed up: (§1)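 Sorbitol-synchronised ring-stage culture in human B+ erythrocytes, in RPMI-1640 with 25 mM HEPES, 10% AB+ serum and 0.2% bicarbonate under 5% CO2. Parasitaemia was set at 1–1.5%. Cultures were exposed to two-fold serial dilutions for 24 h at 37 °C (ethanol ≤0.5% final), duplicate wells per dose. Schizonts per 100 asexual parasites were counted on Giemsa smears. Inhibition = (1−Nt/Nc)×100.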

The nature of data set [2]: Cytotoxicity against human HeLa cells after 72 hrs by neutral red uptake assay. The format is cell-based. In short, it runs like this:
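HeLa cells grown in EMEM with 10% FBS were seeded at 2×10^3 per well and left overnight at 37 °C, 5% CO2. They were exposed to two-fold serial dilutions from DMSO stocks (DMSO ≤0.1%) in duplicate for 72 h. Cells were fixed in glutaraldehyde, stained with 0.2% neutral red and lysed in acid ethanol, then read at 550 nm against DMSO controls. The value reported is MNTD, the highest concentration giving 100% survival.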

The nature of data set [3]: Selectivity ratio of CC50 for human HeLa cells to IC50 for Plasmodium falciparum MRC-02. The format is ADME, cell-based. The note with it: read-out: Ratio CC50/IC50. In short, it runs like this: (§2)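 The IC50 came from sorbitol-synchronized ring-stage cultures at 1–1.5% parasitemia in human B+ erythrocytes in RPMI-1640/HEPES with 10% AB+ serum, given two-fold dilutions (ethanol ≤0.5% final). Cultures ran 24 h at 37 °C in duplicate, and schizonts per 100 asexual parasites were counted on Giemsa smears.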

In data set [4] the test system is Plasmodium falciparum. The experiment in a line: Antiplasmodial activity against chloroquine-resistant Plasmodium falciparum RKL09 infected in human erythrocyte assessed as inhibition of schizont maturation after 24 hrs. The format is functional, organism-based. The note with it: RKL09, 24 h. In short, it runs like this:
as §1

A short description of data set [5]: Selectivity ratio, CC50 for human HeLa cells to IC50 for Plasmodium falciparum RKL09. The note with it: read-out: Ratio CC50/IC50. The format is ADME, cell-based. In short, it runs like this:
as §2

In data set [6] the test system is Plasmodium berghei. The data set can be described thus: Antimalarial activity against Plasmodium berghei ANKA infected in Swiss albino mice (Mus musculus) assessed as suppression of parasitemia at 50 mg/kg/day, perorally for 4 days. The format is functional. The note with it: route oral. Summed up:
(§3)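 Peters' 4-day suppressive test in male Swiss albino mice (18–20 g), five per group. Mice were infected intraperitoneally with about 30% P. berghei-infected donor erythrocytes, then dosed orally 4 h later and on days 0–3. Controls received the suspending solvent. Giemsa-stained tail smears were read on days 4 and 7; % suppression was calculated against controls. Survival was followed for 28 days for MST.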

Data set [7] concerns Plasmodium berghei. The experiment in a line: Antimalarial activity against Plasmodium berghei ANKA infected in Swiss albino mice (Mus musculus) assessed as mean survival time at 50 mg/kg/day, perorally for 4 days measured after 28 days. The data set is classed as functional. As to conditions: route oral. Summed up:
(§4)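 Peters 4-day suppressive test in male Swiss albino mice (18–20 g), groups of five. Mice inoculated intraperitoneally with P. berghei ANKA-infected erythrocytes from a donor mouse. Oral dosing began 4 h later and was given once daily on days 0–3. Vehicle controls received the suspending solvent. Mean survival time was taken from deaths over a 28-day observation period.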

The test system of data set [8] is Plasmodium berghei. The data set can be described thus: Antimalarial activity against Plasmodium berghei ANKA infected in Swiss albino mice (Mus musculus) assessed as suppression of parasitemia at 25 mg/kg/day, perorally for 4 days. The data set is classed as functional. As to conditions: route oral. In short, it runs like this: as §3
For data set [9], the system named is Plasmodium berghei. The experiment in a line: Antimalarial activity against Plasmodium berghei ANKA infected in Swiss albino mice (Mus musculus) assessed as mean survival time at 25 mg/kg/day, perorally for 4 days measured after 28 days. The data set is classed as functional. The note with it: route oral. In short, it runs like this: as §4
Data set [10] in a line: Inhibition of beta-hematin formation by BHIA assay. The data set is classed as functional. Summed up:
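Compounds (6 to 0.3 mM) were incubated with hematin in the presence of glacial acetic acid at 37 °C for 24 h. Water or ethanol served as controls. The pellet was washed with DMSO to remove unconverted hematin, and the remaining β-hematin was dissolved in 0.1 N NaOH. Absorbance was read at 405 nm to derive BHIA50.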

The test system of data set [11] is Plasmodium berghei. The experiment in a line: Antimalarial activity against Plasmodium berghei ANKA infected in Swiss albino mice (Mus musculus) assessed as suppression of parasitemia at 8 mg/kg/day, perorally for 4 days. The format is functional. As to conditions: route oral. In short, it runs like this: as §3
Data set [12] deals with Plasmodium berghei. The data set can be described thus: Antimalarial activity against Plasmodium berghei ANKA infected in Swiss albino mice (Mus musculus) assessed as mean survival time at 8 mg/kg/day, perorally for 4 days measured after 28 days. The format is functional, organism-based. In short, it runs like this:
as §3

Regarding `COc1cc(C2CC(c3ccc(O)cc3)=NN2C(=O)c2cccnc2)cc(OC)c1OC` (centres undefined), the negative-log IC50 (pIC50) is 7.58 in data set [1], 7.37 in data set [4] and 2.77 in data set [10]. For the same compound, in data set [2], the MNTC at 72 h was found to be 828 nM. Also, the selectivity ratio worked out at 31.2 in data set [3] and 19.5 in data set [5]. The Activity in data set [6] was found to be 43.7%; in [7] it was 11 days; in data set [8], 32.78%; in [9] it was 9 days.
For the compound `O=C(c1cccnc1)N1N=C(c2ccc(O)cc2)CC1c1cccc(Br)c1` (centres undefined), the values for the pIC50 in [1], in [4] and in data set [10] were 7.59, 7.10 and 2.69, respectively. In [2], the MNTC at 72 h was 3060 nM. Further, the selectivity ratio in [3] was determined as 118; in data set [5], 39.
Turning to `COc1ccc(Br)cc1C1CC(c2ccc(O)cc2)=NN1C(=O)c1cccnc1` (centres undefined), the negative-log IC50 (pIC50) in data set [1] was 7.31; in data set [4], 6.62; in data set [10], 2.72. The compound also gave an MNTC at 72 h in [2] of 2660 nM. The figures for the selectivity ratio in data set [3] and in data set [5] were 53.7 and 11, respectively.
Turning to `CCOc1ccc(C2CC(c3ccc(O)cc3)=NN2C(=O)c2cccnc2)cc1OC` (centres undefined), in data set [2], the MNTC at 72 h came out at 3560 nM. Moreover, the selectivity ratio amounted to 47.5 in [3] and 16.6 in data set [5]. Moreover, the pIC50 in data set [10] was 2.62.
With `Cc1ccc(C2CC(c3ccc(O)cc3)=NN2C(=O)c2cccnc2)cc1` (centres undefined), the pIC50 in [1] is 7.26; in [4], 7.05; in data set [10], 2.80. The MNTC at 72 h in data set [2] was 2190 nM. The selectivity ratio in data set [3] turned out to be 39.4; in data set [5], 24.6.
For the compound `O=C(c1cccnc1)N1N=C(c2ccc(O)cc2)CC1c1cccc([N+](=O)[O-])c1` (centres undefined), the pIC50 in data set [1] was 6.97; in data set [4] it was 6.37; in data set [10], 2.68. Besides, in data set [2], the MNTC at 72 h was determined as 3750 nM. The selectivity ratio in data set [3] turned out to be 35.2; in data set [5], 8.85.
As for `O=C(c1cccnc1)N1N=C(c2ccc(O)cc2)CC1c1ccc(Cl)cc1Cl` (centres undefined), the pIC50 in data set [1] was 7.43; in data set [4], 7.17; in [10], 2.82. In data set [2], this compound returned an MNTC at 72 h of 1250 nM. Moreover, the selectivity ratio in data set [3] was 33.3; in data set [5], 18.4. Further, the Activity in [6] came out at 68.93%; in [7] it was 13.2 days; in data set [8] it was 60.55%; in [9] it was 11.6 days.
For the compound `O=C(c1cccnc1)N1N=C(c2ccc(O)cc2)CC1c1ccccc1` (centres undefined), the pIC50 in [1] was 7.52; in data set [4], 6.88; in data set [10], 2.80. In addition, the MNTC at 72 h in data set [2] was found to be 1880 nM. In addition, the selectivity ratio in data set [3] is 61.7; in data set [5], 14.4.
Regarding `Cc1ccccc1C1CC(c2ccc(O)cc2)=NN1C(=O)c1cccnc1` (centres undefined), the values for the pIC50 in [1], in [4] and in data set [10] were 7.20, 6.99 and 2.61, respectively. The MNTC at 72 h in data set [2] was determined as 1810 nM. For the same compound, the selectivity ratio in [3] was found to be 29; in data set [5], 17.8.
As to `O=C(c1cccnc1)N1N=C(c2ccc(O)cc2)CC1c1ccccc1Br` (centres undefined), the pIC50 was 7.57 in data set [1], 7.19 in data set [4] and 2.74 in [10]. The MNTC at 72 h in data set [2] is 3810 nM. In addition, the selectivity ratio in [3] came out at 140; in data set [5], 59.6. In addition, the Activity worked out at 47.52% in [6], 10.3 days in data set [7], 34.98% in [8] and 9 days in data set [9].
The compound `CCN(CC)CCCC(C)Nc1ccnc2cc(Cl)ccc12.O=P(O)(O)O.O=P(O)(O)O` (centres undefined) [CHLOROQUINE PHOSPHATE] showed an MNTC at 72 h in [2] of 66200 nM. The compound also had a pIC50 in data set [10] of 2.72. The Activity in [11] is on record as 100%. For the same compound, the outcome in data set [12] was Active.

As a reminder, the pIC50 is the negative decadic logarithm of the IC50, by convention in mol/L.
